Reference: ChEMBL document CHEMBL3352720, “Novel alkylphospholipid-DTC hybrids as promising agents against endocrine related cancers acting via modulation of Akt-pathway” (Eur J Med Chem, 2014)
Active and inactive are the calls of the source. The calls are words filed in the database; no cut-off is given here.

Tests used:
[1] = system: DU-145; assay: Induction of apoptosis in human DU145 cells assessed as necrotic cells level at 10 uM incubated for 24 hrs by annexin-V and propidium iodide staining based flow cytometry (reference value: 1.33%); type: functional
[2] = system: DU-145; assay: Induction of apoptosis in human DU145 cells assessed as necrotic cells level at 5 uM incubated for 24 hrs by annexin-V and propidium iodide staining based flow cytometry (reference value: 1.33%); type: functional
[3] = system: DU-145; assay: Induction of cell cycle arrest in human DU145 cells assessed as accumulation at S phase at 5 uM incubated for 24 hrs by propidium iodide staining based FACS assay (reference value: 39.44%); type: functional
[4] = Reduction in Bcl-2 protein expression in human DU145 cells at 5 to 15 uM incubated for 24 hrs by Western blotting method; type: functional, cell-based; settings: DU-145
[5] = system: DU-145; assay: Inhibition of AKT Ser473 phosphorylation in human DU145 cells at 15 uM incubated for 24 hrs by Western blotting method; type: cell-based
Outline: (§1)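 After 24 h treatment, cells were washed in ice-cold PBS and lysed in RIPA buffer. Protein was measured by Bradford, equal amounts run on SDS-PAGE and transferred to PVDF. Blots were probed for p-Akt (Ser473) and total Akt, then 1 h with 1:5000 HRP anti-mouse IgG, with chemiluminescent detection. Densitometry was quantified against untreated control.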

[6] = system: DU-145; assay: Induction of mitochondrial membrane potential loss in human DU145 cells assessed as increase in JC1 dye monomer green fluorescence at 15 uM incubated for 24 hrs by JC1 dye based flow cytometry (reference value: 2.81%); type: functional
[7] = system: DU-145; assay: Induction of apoptosis in human DU145 cells assessed as viable cells level at 15 uM incubated for 24 hrs by annexin-V and propidium iodide staining based flow cytometry (reference value: 93.65%); type: functional
[8] = system: DU-145; assay: Induction of mitochondrial membrane potential loss in human DU145 cells assessed as increase in JC1 dye monomer green fluorescence at 10 uM incubated for 24 hrs by JC1 dye based flow cytometry (reference value: 2.81%); type: functional
[9] = system: DU-145; assay: Induction of mitochondrial membrane potential loss in human DU145 cells assessed as increase in JC1 dye monomer green fluorescence incubated for 24 hrs by JC1 dye based flow cytometry; type: functional, cell-based
[10] = system: DU-145; assay: Potency index, ratio of IC50 for miltefosine to IC50 for test compound against human DU145 cells by MTT assay; type: functional
[11] = Antiproliferative activity against human DU145 cells assessed as inhibition of cell proliferation incubated for 18 hrs followed by MTT addition for 4 hrs by MTT assay; type: functional, cell-based; settings: DU-145
Outline: (§2)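 MTT assay. Cells were grown in DMEM with 10% FBS at 37 °C, 5% CO2, 90% relative humidity. 1 × 10⁴ cells per well were seeded and held 24 h, then exposed to compounds diluted in culture medium for 18 h. MTT (5 mg/mL stock) was added for a further 4 h.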

[12] = system: MDA-MB-231; assay: Antiproliferative activity against human MDA-MB-231 cells assessed as inhibition of cell proliferation incubated for 18 hrs followed by MTT addition for 4 hrs by MTT assay; type: functional, cell-based; outline: as §2
[13] = Antiproliferative activity against human PC3 cells assessed as inhibition of cell proliferation incubated for 18 hrs followed by MTT addition for 4 hrs by MTT assay; type: functional, cell-based; settings: PC-3; outline: as §2
[14] = system: DU-145; assay: Induction of apoptosis in human DU145 cells assessed as early apoptotic cells level at 15 uM incubated for 24 hrs by annexin-V and propidium iodide staining based flow cytometry (reference value: 2.06%); type: functional
[15] = system: DU-145; assay: Induction of apoptosis in human DU145 cells assessed as late apoptotic cells level at 15 uM incubated for 24 hrs by annexin-V and propidium iodide staining based flow cytometry (reference value: 2.96%); type: functional
[16] = system: DU-145; assay: Induction of mitochondrial membrane potential loss in human DU145 cells assessed as increase in JC1 dye monomer green fluorescence at 5 uM incubated for 24 hrs by JC1 dye based flow cytometry (reference value: 2.81%); type: functional
[17] = system: DU-145; assay: Induction of cell cycle arrest in human DU145 cells assessed as accumulation at G2/M phase at 10 uM incubated for 24 hrs by propidium iodide staining based FACS assay (reference value: 6.90%); type: functional
[18] = system: DU-145; assay: Induction of apoptosis in human DU145 cells assessed as late apoptotic cells level at 10 uM incubated for 24 hrs by annexin-V and propidium iodide staining based flow cytometry (reference value: 2.96%); type: functional
[19] = system: DU-145; assay: Induction of apoptosis in human DU145 cells assessed as early apoptotic cells level at 5 uM incubated for 24 hrs by annexin-V and propidium iodide staining based flow cytometry (reference value: 2.06%); type: functional
[20] = system: DU-145; assay: Increase in Bax/Bcl-2 expression ratio in human DU145 cells at 15 uM incubated for 24 hrs by Western blotting method; type: functional, cell-based
Outline: (§3)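 DU-145 cells were exposed for 24 h and lysed in RIPA buffer. Protein was quantified by Bradford, and equal amounts were run on SDS-PAGE, transferred to PVDF and immunoblotted, with chemiluminescent detection. Bax/Bcl-2 ratio was taken from 3 densitometric scans as mean SE versus control.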

[21] = system: DU-145; assay: Induction of apoptosis in human DU145 cells assessed as viable cells level at 10 uM incubated for 24 hrs by annexin-V and propidium iodide staining based flow cytometry (reference value: 93.65%); type: functional
[22] = system: DU-145; assay: Induction of apoptosis in human DU145 cells assessed as late apoptotic cells level at 5 uM incubated for 24 hrs by annexin-V and propidium iodide staining based flow cytometry (reference value: 2.96%); type: functional
[23] = system: DU-145; assay: Induction of apoptosis in human DU145 cells assessed as early apoptotic cells level at 10 uM incubated for 24 hrs by annexin-V and propidium iodide staining based flow cytometry (reference value: 2.06%); type: functional
[24] = system: DU-145; assay: Induction of cell cycle arrest in human DU145 cells assessed as accumulation at S phase at 10 uM incubated for 24 hrs by propidium iodide staining based FACS assay (reference value: 39.44%); type: functional
[25] = system: MCF7; assay: Antiproliferative activity against human MCF7 cells assessed as inhibition of cell proliferation incubated for 18 hrs followed by MTT addition for 4 hrs by MTT assay; type: functional, cell-based; outline: as §2
[26] = system: DU-145; assay: Induction of cell cycle arrest in human DU145 cells assessed as accumulation at G0/G1 phase at 10 uM incubated for 24 hrs by propidium iodide staining based FACS assay (reference value: 53.66%); type: functional
[27] = system: DU-145; assay: Induction of cell cycle arrest in human DU145 cells assessed as accumulation at G2/M phase at 15 uM incubated for 24 hrs by propidium iodide staining based FACS assay (reference value: 6.90%); type: functional
[28] = system: DU-145; assay: Induction of cell cycle arrest in human DU145 cells assessed as accumulation at S phase at 15 uM incubated for 24 hrs by propidium iodide staining based FACS assay (reference value: 39.44%); type: functional
[29] = system: DU-145; assay: Induction of cell cycle arrest in human DU145 cells assessed as accumulation at G0/G1 phase at 15 uM incubated for 24 hrs by propidium iodide staining based FACS assay (reference value: 53.66%); type: functional
[30] = system: DU-145; assay: Induction of apoptosis in human DU145 cells assessed as necrotic cells level at 15 uM incubated for 24 hrs by annexin-V and propidium iodide staining based flow cytometry (reference value: 1.33%); type: functional
[31] = system: DU-145; assay: Induction of apoptosis in human DU145 cells assessed as viable cells level at 5 uM incubated for 24 hrs by annexin-V and propidium iodide staining based flow cytometry (reference value: 93.65%); type: functional
[32] = system: DU-145; assay: Induction of cell cycle arrest in human DU145 cells assessed as accumulation at G2/M phase at 5 uM incubated for 24 hrs by propidium iodide staining based FACS assay (reference value: 6.90%); type: functional
[33] = system: HEK293; assay: Antiproliferative activity against HEK293 cells assessed as inhibition of cell proliferation incubated for 18 hrs followed by MTT addition for 4 hrs by MTT assay; type: cell-based; settings: Homo sapiens; outline: as §2
[34] = system: DU-145; assay: Induction of cell cycle arrest in human DU145 cells assessed as accumulation at G0/G1 phase at 5 uM incubated for 24 hrs by propidium iodide staining based FACS assay (reference value: 53.66%); type: functional
[35] = system: DU-145; assay: Increase in Bax protein expression in human DU145 cells at 5 to 15 uM incubated for 24 hrs by Western blotting method; type: functional, cell-based; outline: as §3
[36] = system: MCF7; assay: Induction of apoptosis in human MCF7 cells assessed as late apoptotic cells level at 7 uM incubated for 24 hrs by annexin-V and propidium iodide staining based flow cytometry (reference value: 1.85%); type: functional
[37] = system: MCF7; assay: Down-regulation of cyclin A1 mRNA expression in human MCF7 cells at 2 to 10 uM incubated for 24 hrs by quantitative real time PCR method; type: functional, cell-based
Outline: (§4)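 MCF-7 cells in DMEM/10% FBS were treated for 24 h at the indicated concentrations, then harvested, and mRNA levels were determined by qPCR.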

[38] = system: MCF7; assay: Induction of mitochondrial membrane potential loss in human MCF7 cells assessed as increase in JC1 dye monomer green fluorescence at 7 uM incubated for 24 hrs by JC1 dye based flow cytometry (reference value: 1.78%); type: functional
[39] = system: MCF7; assay: Induction of cell cycle arrest in human MCF7 cells assessed as accumulation at sub-diploid phase at 7 uM incubated for 24 hrs by propidium iodide staining based FACS assay (reference value: 7.26%); type: functional
[40] = system: MCF7; assay: Down-regulation of Bcl-2 mRNA expression in human MCF7 cells at 2 to 10 uM incubated for 24 hrs by quantitative real time PCR method; type: functional, cell-based; outline: as §4
[41] = system: MCF7; assay: Induction of cell cycle arrest in human MCF7 cells assessed as accumulation at G0/G1 phase at 7 uM incubated for 24 hrs by propidium iodide staining based FACS assay (reference value: 53.32%); type: functional
[42] = system: MCF7; assay: Induction of cell cycle arrest in human MCF7 cells assessed as accumulation at S phase at 7 uM incubated for 24 hrs by propidium iodide staining based FACS assay (reference value: 45.21%); type: functional
[43] = system: MDA-MB-231; assay: Inhibition of AKT Ser473 phosphorylation in human MDA-MB-231 cells at 2 uM incubated for 24 hrs by Western blotting method; type: cell-based; outline: as §1
[44] = system: MCF7; assay: Potency index, ratio of IC50 for miltefosine to IC50 for test compound against human MCF7 cells by MTT assay; type: functional
[45] = system: MCF7; assay: Down-regulation of cyclin A2 mRNA expression in human MCF7 cells at 2 to 10 uM incubated for 24 hrs by quantitative real time PCR method; type: functional, cell-based; outline: as §4
[46] = system: MCF7; assay: Induction of cell cycle arrest in human MCF7 cells assessed as accumulation at G2/M phase at 7 uM incubated for 24 hrs by propidium iodide staining based FACS assay (reference value: 1.47%); type: functional
[47] = system: MCF7; assay: Induction of apoptosis in human MCF7 cells assessed as necrotic cells level at 7 uM incubated for 24 hrs by annexin-V and propidium iodide staining based flow cytometry (reference value: 2.15%); type: functional
[48] = system: MCF7; assay: Induction of apoptosis in human MCF7 cells assessed as viable cells level at 7 uM incubated for 24 hrs by annexin-V and propidium iodide staining based flow cytometry (reference value: 89.58%); type: functional
[49] = system: MCF7; assay: Induction of apoptosis in human MCF7 cells assessed as early apoptotic cells level at 7 uM incubated for 24 hrs by annexin-V and propidium iodide staining based flow cytometry (reference value: 6.42%); type: functional

In the case of `CCCCCCCCCCCCCCCCOP(=O)(O)OCCSC(=S)N1CCCCC1`, the Activity [1] is reported as 1.4%, the Activity [2] is reported as 1.64% and the Activity [3] is reported as 35.26%. For the same compound, the Activity [4] was “Active”, the inhibition [5] was “Active” and the Activity [6] was 9.29%. For the same compound, the Activity [7] was 78.81%, the Activity [8] was 30.84% and the Activity [9] was “Dose-dependent effect”. The “Ratio IC50” value [10] was 2, the IC50 [11] was 14.7 µM and the IC50 [12] was 100 µM. For the same compound, the IC50 [13] was 34.3 µM, the Activity [14] was 12.65% and the Activity [15] was 6.33%. For the same compound, the Activity [16] was 3.68%, the Activity [17] was 5.92% and the Activity [18] was 4.52%. The Activity [19] was 9%, the Activity [20] was “Active” and the Activity [21] was 83.02%. The Activity [22] was 2.91%, the Activity [23] was 11.06% and the Activity [24] was 32.94%. It also gave an IC50 [25] of 29 µM, an Activity [26] of 61.15% and an Activity [27] of 5.6%. It also gave an Activity [28] of 27.27%, an Activity [29] of 67.13% and an Activity [30] of 2.21%. For the same compound, the Activity [31] was 86.45%, the Activity [32] was 5.65% and the IC50 [33] was > 100 µM. The Activity [34] was 59.09% and the Activity [35] was “Active”.

With `CCCCCCCCCCOP(=O)(O)OCCSC(=S)N1CCCCC1` the Activity [36] was 12.76%, the Activity [37] was “Active” and the IC50 [11] was 29.3 µM. For the same compound, the Activity [38] was 44.62%, the Activity [39] was 23.81% and the Activity [40] was “Active”. The IC50 [12] was 24.6 µM, the Activity [41] was 60.99% and the Activity [42] was 39.01%. For the same compound, the inhibition [43] was “Active”, the “Ratio IC50” value [44] was 5 and the Activity [45] was “Active”. The Activity [46] was 0%, the Activity [47] was 2.15% and the IC50 [25] was 7.24 µM. It also gave an Activity [48] of 43.43%, an Activity [49] of 41.66% and an IC50 [33] of 70.7 µM.
